From ChEMBL document CHEMBL5303300, “EUbOPEN Chemogenomics Library - Multiplex” (2023)
Where “and” joins values, the source holds several entries; their conditions need not be identical. Equal entries are not always repeated.

Test system: U2OS
Assay: Multiplex assay against U2OS
Type: toxicity, cell-based
Settings: human, number of replicates 2
How it was run: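 At seeding, live cells were stained with Hoechst33342, BioTracker Green Microtubule Cytoskeleton Dye, MitoTracker Red and Annexin V Alexa Fluor 680. After compound addition they were imaged on a CQ1 microscope at 37°C and 5% CO2, and CellPathfinder machine-learning gating sorted them into Hoechst high-intensity objects or normal cells, with normal cells further split into healthy, pyknosed or fragmented nuclei and pyknosed cells into mitotic or apoptotic. Tubulin, mitochondrial-mass and membrane-permeability phenotypes are given as per cents of cells with healthy nuclei.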

[1] = 12 h, 1 µM, compound concentration 1 uM
[2] = 12 h, 10 µM, compound concentration 10 uM
[3] = 24 h, 1 µM, compound concentration 1 uM
[4] = 24 h, 10 µM, compound concentration 10 uM
[5] = 48 h, 1 µM, compound concentration 1 uM
[6] = 48 h, 10 µM, compound concentration 10 uM

CC(C)S(=O)(=O)c1ccccc1Nc1nc(N[C@@H]2CCCN(CCCCCCCNC(=O)COc3cccc4c3C(=O)N(C3CCC(=O)N(C)C3=O)C4=O)C2)ncc1Cl (stereo partly drawn)
Population Apoptotic (%) [1]: 93% and 83%
Population Healthy Nuclei (%) [1]: 34% and 71%
Population Hoechst High Intensity Objects (%) [1]: 0%
Population Mitochondria Different-Phenotype (%) [1]: 8% and 7%
Population Mitotic Cells (%) [1]: 6% and 16%
Population Normal (%) [1]: 100%
Population Pyknosed Nuclei (%) [1]: 22% and 23%
Population Tubulin-Different-Phenotype (%) [1]: 69% and 61%
Total Cell Count [1]: 66 and 157
Population Apoptotic (%) [2]: 85% and 77%
Population Healthy Nuclei (%) [2]: 48% and 56%
Population Hoechst High Intensity Objects (%) [2]: 0% and 1%
Population Membrane Permeable-Phenotype (%) [2]: 80% and 93%
Population Mitochondria Different-Phenotype (%) [2]: 66% and 54%
Population Mitotic Cells (%) [2]: 14% and 22%
Population Normal (%) [2]: 100% and 98%
Population Pyknosed Nuclei (%) [2]: 22% and 37%
Population Tubulin-Different-Phenotype (%) [2]: 100%
Population Apoptotic (%) [3]: 85% and 89%
Population Fragmented Nuclei (%) [3]: 26% and 13%
Population Healthy Nuclei (%) [3]: 29% and 51%
Population Hoechst High Intensity Objects (%) [3]: 1% and 0%
Population Membrane Permeable-Phenotype (%) [3]: 0% and 6%
Population Mitochondria Different-Phenotype (%) [3]: 0% and 4%
Population Mitotic Cells (%) [3]: 14% and 10%
Population Normal (%) [3]: 98% and 100%
Population Pyknosed Nuclei (%) [3]: 44% and 34%
Population Tubulin-Different-Phenotype (%) [3]: 77% and 84%
Total Cell Count [3]: 62 and 166
Population Apoptotic (%) [4]: 85% and 93%
Population Fragmented Nuclei (%) [4]: 8% and 12%
Population Hoechst High Intensity Objects (%) [4]: 0% and 1%
Population Membrane Permeable-Phenotype (%) [4]: 50% and 40%
Population Mitochondria Different-Phenotype (%) [4]: 50% and 64%
Population Mitotic Cells (%) [4]: 14% and 6%
Population Normal (%) [4]: 100% and 98%
Population Pyknosed Nuclei (%) [4]: 84% and 57%
Population Tubulin-Different-Phenotype (%) [4]: 100% and 68%
Population Apoptotic (%) [5]: 89% and 93%
Population Fragmented Nuclei (%) [5]: 19% and 13%
Population Healthy Nuclei (%) [5]: 29% and 44%
Population Hoechst High Intensity Objects (%) [5]: 0%
Population Membrane Permeable-Phenotype (%) [5]: 5% and 9%
Population Mitochondria Different-Phenotype (%) [5]: 0% and 5%
Population Mitotic Cells (%) [5]: 10% and 6%
Population Normal (%) [5]: 100% and 99%
Population Pyknosed Nuclei (%) [5]: 50% and 41%
Population Tubulin-Different-Phenotype (%) [5]: 70% and 87%
Population Apoptotic (%) [6]: 100% and 94%
Population Fragmented Nuclei (%) [6]: 9% and 10%
Population Healthy Nuclei (%) [6]: 18% and 14%
Population Hoechst High Intensity Objects (%) [6]: 4% and 3%
Population Membrane Permeable-Phenotype (%) [6]: 75% and 62%
Population Mitochondria Different-Phenotype (%) [6]: 100% and 53%
Population Mitotic Cells (%) [6]: 0% and 5%
Population Normal (%) [6]: 95% and 96%
Population Pyknosed Nuclei (%) [6]: 72% and 75%
Population Tubulin-Different-Phenotype (%) [6]: 75% and 96%

COc1cc(OC)cc(C(=O)NNC(=O)Nc2cccc3ccccc23)c1
Population Apoptotic (%) [1]: 66% and 60%
Population Healthy Nuclei (%) [1]: 65% and 85%
Population Hoechst High Intensity Objects (%) [1]: 0%
Population Membrane Permeable-Phenotype (%) [1]: 7% and 3%
Population Mitochondria Different-Phenotype (%) [1]: 0%
Population Mitotic Cells (%) [1]: 33% and 39%
Population Normal (%) [1]: 100%
Population Pyknosed Nuclei (%) [1]: 15% and 11%
Population Tubulin-Different-Phenotype (%) [1]: 53% and 88%
Population Healthy Nuclei (%) [2]: 80% and 64%
Population Hoechst High Intensity Objects (%) [2]: 0%
Population Membrane Permeable-Phenotype (%) [2]: 0% and 5%
Population Mitochondria Different-Phenotype (%) [2]: 0%
Population Mitotic Cells (%) [2]: 57% and 90%
Population Normal (%) [2]: 100%
Population Pyknosed Nuclei (%) [2]: 15% and 19%
Population Tubulin-Different-Phenotype (%) [2]: 71% and 38%
Population Apoptotic (%) [3]: 51% and 100%
Population Fragmented Nuclei (%) [3]: 4% and 12%
Population Healthy Nuclei (%) [3]: 83% and 79%
Population Hoechst High Intensity Objects (%) [3]: 0%
Population Membrane Permeable-Phenotype (%) [3]: 2% and 0%
Population Mitochondria Different-Phenotype (%) [3]: 0%
Population Normal (%) [3]: 99% and 100%
Population Pyknosed Nuclei (%) [3]: 11% and 8%
Population Tubulin-Different-Phenotype (%) [3]: 89% and 36%
Population Apoptotic (%) [4]: 34% and 30%
Population Fragmented Nuclei (%) [4]: 5% and 6%
Population Healthy Nuclei (%) [4]: 83% and 73%
Population Hoechst High Intensity Objects (%) [4]: 0%
Population Membrane Permeable-Phenotype (%) [4]: 0% and 4%
Population Mitochondria Different-Phenotype (%) [4]: 0% and 4%
Population Mitotic Cells (%) [4]: 65% and 69%
Population Normal (%) [4]: 100%
Population Pyknosed Nuclei (%) [4]: 11% and 20%
Population Tubulin-Different-Phenotype (%) [4]: 81% and 50%
Population Apoptotic (%) [5]: 64% and 50%
Population Fragmented Nuclei (%) [5]: 3% and 6%
Population Healthy Nuclei (%) [5]: 88% and 85%
Population Hoechst High Intensity Objects (%) [5]: 0%
Population Membrane Permeable-Phenotype (%) [5]: 0% and 4%
Population Mitochondria Different-Phenotype (%) [5]: 0% and 4%
Population Mitotic Cells (%) [5]: 35% and 50%
Population Normal (%) [5]: 100%
Population Pyknosed Nuclei (%) [5]: 7% and 8%
Population Tubulin-Different-Phenotype (%) [5]: 92% and 47%
Population Apoptotic (%) [6]: 60% and 63%
Population Fragmented Nuclei (%) [6]: 5% and 2%
Population Healthy Nuclei (%) [6]: 68% and 90%
Population Hoechst High Intensity Objects (%) [6]: 2% and 0%
Population Membrane Permeable-Phenotype (%) [6]: 3% and 1%
Population Mitochondria Different-Phenotype (%) [6]: 4% and 0%
Population Mitotic Cells (%) [6]: 39% and 36%
Population Normal (%) [6]: 97% and 100%
Population Tubulin-Different-Phenotype (%) [6]: 52% and 84%
